The results in this text go back to ChEMBL document CHEMBL1142940, “Use of simple docking methods to screen a virtual library for heteroactivators of cytochrome P450 2C9” (J Med Chem, 2007).

Each structure is given as a SMILES string. Several values for one entry are separate records, joined by “and”; a condition that tells them apart may be missing. Equal values may be shown once.

T2 sequence (P11712 whole entry): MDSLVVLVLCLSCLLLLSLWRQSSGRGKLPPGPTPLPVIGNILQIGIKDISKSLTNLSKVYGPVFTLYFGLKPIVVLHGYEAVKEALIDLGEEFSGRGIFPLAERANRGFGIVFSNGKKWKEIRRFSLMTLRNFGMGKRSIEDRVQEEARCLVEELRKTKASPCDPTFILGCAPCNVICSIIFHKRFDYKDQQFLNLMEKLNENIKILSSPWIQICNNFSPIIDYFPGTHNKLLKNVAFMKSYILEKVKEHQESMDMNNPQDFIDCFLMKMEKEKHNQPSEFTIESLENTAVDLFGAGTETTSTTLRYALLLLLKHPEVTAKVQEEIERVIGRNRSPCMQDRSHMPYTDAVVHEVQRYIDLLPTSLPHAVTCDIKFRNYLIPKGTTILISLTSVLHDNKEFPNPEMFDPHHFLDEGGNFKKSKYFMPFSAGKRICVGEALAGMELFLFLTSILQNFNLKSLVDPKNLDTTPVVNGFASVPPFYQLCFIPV
T1 sequence (P11712 whole entry): as above

One data set has as its target T1, CYP2C9 (Homo sapiens, UniProt P11712). The data set can be described thus: (§1) Activation of human CYP2C9 assessed as (S)-Flurbiprofen hydroxylation. In kind it is ADME. Set-up: concentration or dose not given beside the values. Particulars: probe (S)-flurbiprofen. In a few lines: (§2)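 Reconstituted CYP2C9 (5 pmol) in 0.2 mL incubations with 20 μM (S)-flurbiprofen held constant, 50 mM potassium phosphate pH 7.4, 37 °C for 20 min. Test compounds diluted in DMSO (1% final in all reactions, controls included), screened on a log scale from 0.001–1000 μM depending on solubility. 4′-OH flurbiprofen formation measured after quench. Triplicate reactions.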
On to `NCC(=O)Nc1ccc2ccccc2c1`, for which the activity is 4.4%.
For `Cc1ccc(S(=O)(=O)c2ccc(C)cc2)cc1`, the activity came out at 50.6%.
In the case of `[O-][S+](c1ccccc1)c1ccccc1`, the activity was found to be 3.5%.
Regarding `CC(=O)Oc1ccc(S(=O)(=O)c2ccc(OC(C)=O)cc2)cc1`, the activity stood at 8%.
Consider `O=S(=O)(c1ccccc1)c1ccccc1` [(PHENYLSULFONYL)BENZENE], for which the activity was determined as 40%.
Consider `Cn1c(=O)c2c(ncn2CN2CCCC2)n(C)c1=O`, for which the activity was determined as 3%.
Same read-out and setting: the figure for `Cn1c(=O)[nH]c(=O)c2ncn(CC(=O)c3ccc(F)cc3)c21` is 7.7%.
Consider `Cc1ccc([C@@H]2NC(=O)c3ccccc3N2)cc1`, for which the activity was 6.6%.
With `O=S(=O)(c1ccc(O)cc1)c1ccc(O)cc1`, the activity was found to be 95%.
`Cc1cccc(C(=O)[C@@H](O)c2cccc(C)n2)n1`: the activity turned out to be 46%.

The next data set has as its target T2, Cytochrome P450 2C9 (Homo sapiens, UniProt P11712). The description is as §1. It counts as ADME. Set-up: concentration or dose not given beside the values.
Settings: not given
In a few lines: as §2
On to `Nc1ccc(S(=O)(=O)c2ccc(N)cc2)cc1` [DAPSONE], for which the activity was 95% and 64.1%.

For the next data set, the target named is T1, CYP2C9. Nature of the data set: Inhibition of human CYP2C9 assessed as (S)-Flurbiprofen hydroxylation at 100 uM. In kind it is ADME. Particulars: probe (S)-flurbiprofen. In a few lines:
as §2
For orientation: inhibition means the relative decrease from the control value, in per cent. For the molecule `CN1C(=O)N(c2ccc(Cl)c(Cl)c2)C(=N)C1=S`, the inhibition at 100 µM is 50%.
On the same count and under the same terms, in the case of `O=C(c1ccc(F)cc1)c1cnc2sccn12` it was 50%.

The target of the next data set is T1, CYP2C9. The data set can be described thus: Inhibition of human CYP2C9 assessed as (S)-Flurbiprofen hydroxylation at 1 uM. In kind it is ADME. The following applies: probe (S)-flurbiprofen. The procedure, abridged: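 Reconstituted CYP2C9 (5 pmol) in 0.2 mL incubations with 20 μM (S)-flurbiprofen held constant, in 50 mM potassium phosphate pH 7.4. Run at 37 °C for 20 min, then quenched, and 4′-OH flurbiprofen formation measured. Test compounds were dosed from DMSO on a log scale, with 1% DMSO final in all reactions, in triplicate. Activity is reported as % change versus control.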
For `Nc1cc(N)c(N)cc1N`, the inhibition at 1 µM is 50%.

The target in another data set is T2, Cytochrome P450 2C9. The data set can be described thus: Activation of human CYP2C9 assessed as (S)-Flurbiprofen hydroxylation. Set-up: concentration or dose not given beside the values.
Settings: not given
As to `Cc1cc(C)nc(NS(=O)(=O)c2ccc(N)cc2)n1` [SULFAMETHAZINE], the activity is recorded as -18.8%.
On the same count and under the same terms, in the case of `Nc1ccc(S(=O)(=O)Nc2ncccn2)cc1` [SULFADIAZINE] it was -17.1%.
Still for that read-out and setting: in the case of `O=C(O)c1ccc(S(=O)(=O)c2ccc(C(=O)O)cc2)cc1` it was -5%.
Take `c1ccc2c(c1)sc1ccccc12` [DIBENZOTHIOPHENE]: the activity is recorded as -10.6%.
As for `COc1ccc(S(=O)(=O)c2ccc(OC)cc2)cc1`, the activity is -25%.
Take `Nc1ccc(S(=O)(=O)c2ccc([N+](=O)[O-])cc2)cc1`: the activity was -10.6%.
